From ChEMBL document CHEMBL1129637, “Conformationally defined 6-s-trans-retinoic acid analogs. 3. Structure-activity relationships for nuclear receptor binding, transcriptional activity, and cancer chemopreventive activity” (J Med Chem, 1996)
“And” between values parts separate entries of the source, which are not always exact repeats. Identical values can stand only once.

Tests used:
Mus musculus [1] = species on record: Mus musculus; assay: Antitumor activity in Mouse Skin Papilloma model; assay type: functional
How it was run: (§1)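 Carcinogen-induced papillomas on mouse dorsal skin, with test retinoid applied 1 h before TPA. Percent papilloma reduction = (1 − mean tumors in retinoid-treated animals / mean tumors in controls) × 100. ED50 came from probit analysis of a dose-response curve. Estimated standard error is 20% of the mean.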

Mus musculus [2] = species on record: Mus musculus; assay: Percentage papilloma reduction (81) at 45.9 nmol dose 1 hr prior to TPA; assay type: functional; how it was run: as §1
[3] = target: T1, Retinoic acid receptor alpha (Mus musculus) (UniProt P11416); assay: Percent inhibition of [3H]ATRA binding to mouse Retinoic acid receptor RAR alpha; parameters: concentration or dose not given beside the values; conditions: concentration not given here
T1 sequence (whole entry): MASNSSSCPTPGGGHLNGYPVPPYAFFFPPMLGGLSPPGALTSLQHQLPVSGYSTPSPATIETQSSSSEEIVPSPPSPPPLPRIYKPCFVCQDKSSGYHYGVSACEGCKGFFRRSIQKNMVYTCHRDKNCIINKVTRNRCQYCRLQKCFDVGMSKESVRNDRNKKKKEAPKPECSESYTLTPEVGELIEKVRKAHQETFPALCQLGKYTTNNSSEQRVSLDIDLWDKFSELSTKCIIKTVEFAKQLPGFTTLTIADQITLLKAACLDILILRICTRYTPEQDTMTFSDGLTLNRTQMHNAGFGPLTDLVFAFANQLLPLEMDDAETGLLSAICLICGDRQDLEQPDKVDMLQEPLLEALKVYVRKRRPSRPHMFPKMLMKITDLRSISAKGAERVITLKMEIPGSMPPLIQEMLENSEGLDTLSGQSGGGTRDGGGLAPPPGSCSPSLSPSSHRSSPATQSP
How it was run: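 RARα was exposed to 1000 nM test retinoid plus 5 nM [3H]-(all-E)-RA. Displacement was compared with a positive control of 1000 nM unlabeled (all-E)-RA and with a no-retinoid control.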

[4] = target: Cellular retinoic acid-binding protein 1 (Gallus gallus) (UniProt P40220); assay: Inhibition of chick skin Cytoplasmic retinoic acid binding protein at 100-fold excess ligand
Chain of Cellular retinoic acid-binding protein 1 (Gallus gallus) (P40220 whole entry, the tested form may be a part): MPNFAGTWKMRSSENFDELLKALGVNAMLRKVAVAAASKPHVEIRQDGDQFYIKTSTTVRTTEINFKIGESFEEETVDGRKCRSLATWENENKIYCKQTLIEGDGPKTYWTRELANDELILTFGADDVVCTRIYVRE

[5] = target: T2, Retinoic acid receptor RXR-alpha (Homo sapiens, UniProt P19793); assay: Inhibition of binding to human Retinoic acid receptor RXR DEF domain
T2 sequence (P19793 whole entry): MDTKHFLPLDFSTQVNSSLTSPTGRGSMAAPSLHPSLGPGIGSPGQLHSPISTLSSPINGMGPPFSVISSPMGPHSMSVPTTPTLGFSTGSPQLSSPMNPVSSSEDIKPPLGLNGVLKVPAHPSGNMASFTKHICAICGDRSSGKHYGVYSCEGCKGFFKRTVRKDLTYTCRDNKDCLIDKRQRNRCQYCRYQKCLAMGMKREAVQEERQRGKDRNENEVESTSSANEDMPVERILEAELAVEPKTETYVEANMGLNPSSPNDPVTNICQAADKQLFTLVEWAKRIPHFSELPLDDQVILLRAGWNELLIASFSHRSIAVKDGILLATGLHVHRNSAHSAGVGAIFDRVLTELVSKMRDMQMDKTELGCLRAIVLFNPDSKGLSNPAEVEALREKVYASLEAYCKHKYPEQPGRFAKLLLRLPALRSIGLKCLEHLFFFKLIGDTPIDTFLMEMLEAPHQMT

[6] = target: T3, Cellular retinoic acid-binding protein 2 (Mus musculus, UniProt P22935); assay: Inhibition of [3H]ATRA binding to murine Cytoplasmic retinoic acid binding protein (CRABP) type 2
T3 sequence (P22935 whole entry): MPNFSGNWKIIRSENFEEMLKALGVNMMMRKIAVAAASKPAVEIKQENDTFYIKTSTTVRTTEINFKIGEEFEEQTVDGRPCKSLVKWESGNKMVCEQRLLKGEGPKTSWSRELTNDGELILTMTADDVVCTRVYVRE

[7] = target: Cellular retinoic acid-binding protein 1 (Mus musculus, UniProt P62965); assay: Inhibition of [3H]ATRA binding to murine Cytoplasmic retinoic acid binding protein (CRABP) type 1
Chain of Cellular retinoic acid-binding protein 1 (Mus musculus, UniProt P62965) (P62965 whole entry): as the sequence (P40220 whole entry, the tested form may be a part) above, with I68V, S71G, A86P, Y95H, K97T, I101L counted along it

[8] = target: T4, Retinoic acid receptor RXR-alpha (Mus musculus, UniProt P28700); assay: Inhibition of [3H]-(9Z)-RA binding to mouse Retinoic acid receptor RXR alpha
T4 sequence (P28700 whole entry): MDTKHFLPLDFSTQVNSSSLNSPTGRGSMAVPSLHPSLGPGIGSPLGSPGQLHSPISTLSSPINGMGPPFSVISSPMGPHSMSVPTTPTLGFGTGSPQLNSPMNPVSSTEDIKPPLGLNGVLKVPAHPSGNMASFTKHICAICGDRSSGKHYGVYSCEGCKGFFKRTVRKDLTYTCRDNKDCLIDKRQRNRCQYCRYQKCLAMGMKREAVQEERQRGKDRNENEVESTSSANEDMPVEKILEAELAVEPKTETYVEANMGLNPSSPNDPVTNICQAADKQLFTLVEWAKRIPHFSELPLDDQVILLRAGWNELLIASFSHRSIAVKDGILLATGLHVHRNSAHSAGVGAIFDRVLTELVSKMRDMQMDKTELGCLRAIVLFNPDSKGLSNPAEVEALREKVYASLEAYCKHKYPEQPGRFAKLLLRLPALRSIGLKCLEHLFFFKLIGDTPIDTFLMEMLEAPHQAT

[9] = target: Cellular retinoic acid-binding protein 1 (Gallus gallus, UniProt P40220); assay: Inhibition of [3H]ATRA binding to chick skin Cytoplasmic retinoic acid binding protein
Chain of Cellular retinoic acid-binding protein 1 (Gallus gallus, UniProt P40220) (P40220 whole entry): as the sequence (P40220 whole entry, the tested form may be a part) above

[10] = target: T5, Retinoic acid receptor alpha (Mus musculus, UniProt P11416); assay: Inhibition of [3H]ATRA binding to mouse Retinoic acid receptor RAR alpha
T5 sequence (P11416 whole entry): T1 sequence (whole entry)
How it was run: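 Radioligand competition assay for RARα, measuring inhibition of [3H]-(all-E)-RA binding by unlabeled retinoid over a dose series to derive IC50.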

Mus musculus [11] = species on record: Mus musculus; assay: Antitumor activity in Mouse Skin Papilloma model * Value determined by Dawson et al; assay type: functional
[12] = Inhibition of [3H]ATRA binding to Cytoplasmic retinoic acid binding protein (CRABP) type 1

| SMILES | ED50 (Mus musculus [1]) | Reduction (Mus musculus [2]) [%] | inhibition [3] [%] | inhibition [4] [%] | Kd [5] [nM] | Kd [6] | Kd [7] [nM] | IC50 [8] [nM] | IC50 [9] [nM] | IC50 [10] [nM] | ED50 (Mus musculus [11]) [nmol] | IC50 [12] [nM] |
| --- | --- | --- | --- | --- | --- | --- | --- | --- | --- | --- | --- | --- |
| CCC1=C(C(C)C)/C(=C/C(C)=C/C=C/C(C)=CC(=O)O)CCC1 | 4.7 nmol | 81 |  |  |  |  |  |  |  |  |  |  |
| CC1=C(C)/C(=C/C(C)=C\C=C\C(C)=C\C(=O)O)CCC1 |  | 50 | 10 | 10 | 120 | > 200 nM | > 200 | > 2000 | > 10000 | > 2000 |  |  |
| CC1=C(C)/C(=C/C(C)=C/C=C/C(C)=C/C(=O)O)CCC1 | 490 nM | 32 | 90 | 90 | > 200 | 13 nM | 1.2 | > 2000 | 1300 | 55 |  |  |
| CC1=C(/C=C/C(C)=C\C=C\C(C)=C\C(=O)O)C(C)(C)CCC1 [ALITRETINOIN] | 2.1 nM | 95 | 95 | 25 |  |  |  |  |  |  |  |  |
| CC(=CC(=O)O)/C=C/C=C(C)/C=C/C1=C(C)CCCC1(C)C [ISOTRETINOIN] |  |  |  |  |  |  |  |  |  |  | 64 |  |
| CCC1=C(C(C)C)/C(=C/C(C)=C/C=C/C(C)=C/C(=O)O)CCC1 | 2.5 nM | 99 | 98 | 100 |  |  |  | > 2000 |  |  |  |  |
| CC1=C(C(C)C)/C(=C/C(C)=C/C=C/C(C)=C/C(=O)O)CCC1 | 5 nM | 95 | 100 | 100 | > 200 |  | 1 | > 2000 |  | 8 |  |  |
| CC1=C(C(C)C)/C(=C/C(C)=C\C=C\C(C)=C\C(=O)O)CCC1 | > 100 nM | 30 | 37 | 43 | 33 |  | > 200 | 620 |  | > 1000 |  |  |
| CC(=C\C=C\C(C)=C\C(=O)O)/C=C1/C=CCCC1 | > 1000 nM | 22 | 55 | 50 | > 200 | 13 nM | 3 | > 2000 | > 10000 | 600 |  |  |
| CCC1=C(C(C)C)/C(=C/C(C)=C\C=C\C(C)=C\C(=O)O)CCC1 | > 100 nM | 43 | 42 | 15 | 16 | > 200 nM | > 200 | 1000 | > 10000 |  |  |  |
| CC1=C(/C=C/C(C)=C/C=C/C(C)=C/C(=O)O)C(C)(C)CCC1 [TRETINOIN] | 3 nM | 95 | 100 | 100 |  |  |  |  |  |  |  |  |
| C\C(C=C1C=CCCC1)=C/C=C/C(C)=C/C(=O)O |  |  | 45 | 45 | > 200 | 3 nM and 10 nM |  | > 2000 |  | > 2000 |  | > 10000 |
